From the EternaBench riboswitch data

Assays:
[1] = tested on: MS2 coat protein; assay: apparent Kd, MS2 coat protein; higher = weaker binding; RNA-MaP array; tryptophan 2.4 mM where present
Procedure, shortened: (§1)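 Apparent Kd: the median of filtered binding-curve fits from single clusters. Designs were transcribed on Illumina sequencing-chip clusters by stalled E. coli RNA polymerase and titrated with SNAP-549-labelled MS2 coat protein from 0.7 or 1.5 nM, doubling to 3 µM, in 100 mM Tris-HCl pH 7.5, 80 mM KCl, 4 mM MgCl2, BSA, DTT, yeast tRNA and Tween-20. Each series ran without and then with constant ligand, and green signal was normalised to red-channel RNA signal and control-cluster median Fmax.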

[2] = tested on: MS2 coat protein; assay: apparent Kd, MS2 coat protein; higher = weaker binding; RNA-MaP array; theophylline 2 mM where present
Procedure, shortened: as §1

[3] = designed as: ON switch for tryptophan, no ligand
[4] = ligand present: tryptophan, designed as: ON switch for tryptophan
[5] = designed as: ON switch for theophylline, no ligand
[6] = ligand present: theophylline, designed as: ON switch for theophylline
[7] = designed as: OFF switch for theophylline, no ligand
[8] = ligand present: theophylline, designed as: OFF switch for theophylline

How did the “apparent Kd” value [1, 3] turn out when “CGAGUGAGUUCAAUCGAAUAACGGUUUUCGCGAGGACCGGUACGGCCGCCACUCGUGUGAUAUCACACAUGAGGAUCACCCAUGU” was run?
The value was 37.9 nM.

And the “apparent Kd” value [1, 4]?
The value was 31.6 nM.

“AACACAUGAGGAUCACCCAUGUCCAUGUACCGAGGACCGGUACGGCCGCCACUCGACAUGAGGAUCACCCAUGUUCCAUGUUGUC” was tested. Which “apparent Kd” value [1, 3] did it give?
Its value is 108 nM.

What about the “apparent Kd” value [1, 4] of the same sequence?
Its value is 149 nM.

How did the “apparent Kd” value [1, 3] turn out when “CGACUGUAAAGUCGACCGGUCAUCAAUAAUCGAGGACCGGUACGGCCGCCACUCGAUGUGAUUUCACAUGAGGAUCACCCAUGUA” was run?
The value was 23.9 nM.

And the “apparent Kd” value [1, 4]?
Its value is 22.2 nM.

With “AUAUAUACAUGAGGAUCACCCAUGUUAUUUCGAGGACCGGUACGGCCGCCACUCGAUAGAGUAGAAGUAAAUUUUAAUUCAUGUA” as the sequence, how does the “apparent Kd” value [1, 3] read?
Its value is 14.3 nM.

And the “apparent Kd” value [1, 4]?
Its value is 14.1 nM.

What does the source list for “AGAUGAGUCACGGCCGCCACUCUUAUCAGGAUCACCCAUGGUUGACAUGAGGAUCACCCAUGUAUGAGGACCGGGUGAUGAGCAU”?
apparent Kd ([1]; designed as: OFF switch for tryptophan, no ligand): 12.2 nM; apparent Kd ([1]; ligand present: tryptophan, designed as: OFF switch for tryptophan): 15.6 nM

“CACGAUUUGUCGGCCGCCACUAAGGUAACUCUUCUCACAUGAGGAUCACCCAUGUGCCCGAAGCUUAGGACCGGGAUAAUGGGUG” was tested. Which “apparent Kd” value [1, 3] did it give?
Its value is 118 nM.

What about the “apparent Kd” value [1, 4] of the same sequence?
The value was 40.8 nM.

What does the source list for “AAUAUAAGUGUAAUUAUAUGUAUCUCUGAUACCAGACUCUCAUGUGUCCCUUGGCAGCAGUUACAUGAGGAUCACCCAUGUAUUA”?
apparent Kd [2, 5]: 103 nM; apparent Kd [2, 6]: 31.9 nM

With “GAGCUGAUGUAGAGAUUUUAUUUCUGAGAUACCAGUACAGAAAUGUACCCUUGGCAGCUCAGCUUUACAUGAGGAUCACCCAUGU” as the sequence, how does the “apparent Kd” value [2, 7] read?
The value was 17.2 nM.

What about the “apparent Kd” value [2, 8] of the same sequence?
Its value is 22.1 nM.

Which “apparent Kd” value [2, 5] does the source give for “AAAAUAAAUAAAACACGUAACAUGAAGGAUACCAGACCGGAAACGGUCCCUUGGCAGCCUCUACAUGAGGAUCACCCAUGUCGUG” here?
Its value is 238 nM.

And the “apparent Kd” value [2, 6]?
The value was 30.9 nM.

How did the “apparent Kd” value [2, 7] turn out when “AUACCUAAUGAGUCGUGUAACUUUUCAGAUACCAGACUUUUCGUUGUCCCUUGGCAGCUGUUUUACAUGAGGAUCACCCAUGUUG” was run?
The value was 15.9 nM.

What about the “apparent Kd” value [2, 8] of the same sequence?
The value was 38.1 nM.

Which “apparent Kd” value [2, 7] does the source give for “GAGCUGAUGUAGAGCUAAUAUAAGAGAGAUACCAGUACAGAAAUGUACCCUUGGCAGCUCAACUUUACAUGAGGAUCACCCAUGU” here?
The value was 13.9 nM.

What about the “apparent Kd” value [2, 8] of the same sequence?
The value was 16.9 nM.

How did the “apparent Kd” value [2, 7] turn out when “UCGCACAUGAGGAUCACCCAUGUACUAGAUACCAGUGACGCGGUGCACCCUUGGCAGCUGGUGCUGAGUGAUGGUUCCCUCGGCA” was run?
The value was 119 nM.

What about the “apparent Kd” value [2, 8] of the same sequence?
The value was 143 nM.

Which “apparent Kd” value [2, 5] does the source give for “AGUGUUAUAACUGAUACCAGACCUUUGCUUAUACAUGAGGAUCACCCAUGUAAAAUGGCUGUCCCUUGGCAGCAGAGAAUACACA” here?
The value was 46 nM.

And the “apparent Kd” value [2, 6]?
Its value is 16.5 nM.

Which results are given for “UCUGGGUGCGCAAGGACCUGGAGUUGCGAUACCAGCACGGUAACGUGCCCUUGGCAGCGCACAUGAGGAUCACCCAUGUGGUGUU”?
apparent Kd [2, 7]: 310 nM; apparent Kd [2, 8]: 388 nM

With “ACACCGAAAGGUGCAUUUACCUUAUCAGAUACCAGACUUUACGUUGUCCCUUGGCAGCUGUAUCACAUGAGGAUCACCCAUGUUG” as the sequence, how does the “apparent Kd” value [2, 5] read?
Its value is 15.5 nM.

What about the “apparent Kd” value [2, 6] of the same sequence?
The value was 16.5 nM.

For “GGUGGGACUUGUGAUACCAGCCCAAUUCGAAUCGAAUUGCACAUGAGGAUCACCCAUGUCGGCCCUUGGCAGCAUGAGUAUUUAU”, which “apparent Kd” value [2, 5] is on record?
Its value is 312 nM.

What about the “apparent Kd” value [2, 6] of the same sequence?
The value was 16.8 nM.

What does the source list for “UGUUUGGUGCGCGAGUGUUGGAUAAAUGAUACCAGUGUAGAUGUACGCCCUUGGCAGCGUAUCCGAACAUGAGGAUCACCCAUGU”?
apparent Kd [2, 5]: 37.7 nM; apparent Kd [2, 6]: 67.2 nM

For “GAUGAACUAUAUGAUACCAGACAACAUGAGGAUCACCCAUGUGAUUGUCGUCCUCUGCCUGUCCCUUGGCAGCGUAUAGUUUAUC”, which “apparent Kd” value [2, 7] is on record?
The value was 33.8 nM.

What about the “apparent Kd” value [2, 8] of the same sequence?
The value was 229 nM.

For “ACGACGCAUAGUGAUACCAGUAGAACAUGAGGAUCACCCAUGUCUGUGACGCACAAACUCUGCCCUUGGCAGCACUAUGCGUCAG”, which “apparent Kd” value [2, 5] is on record?
The value was 10.8 nM.

And the “apparent Kd” value [2, 6]?
The value was 17.4 nM.

What does the source list for “UAAAAUAAUAAUGAUACCAGCCCUCCCUCCCGGGACAUGAGGAUCACCCAUGUCUCUCCCGGCCCUUGGCAGCAUAAAUAAUAAU”?
apparent Kd [2, 5]: 11.1 nM; apparent Kd [2, 6]: 14.2 nM

With “AAUAACAUGAGGAUCACCCAUGUAAAAGAUACCAGAGUGAUGAUCCUCCCUUGGCAGCUUAAAACGCUAUUGGAAACAAUAGCGA” as the sequence, how does the “apparent Kd” value [2, 5] read?
Its value is 80.5 nM.

What about the “apparent Kd” value [2, 6] of the same sequence?
The value was 168 nM.

“UGACAUUGCUCAGAUACCAGACAUGAGGAUCACCCAUGUACCAAGAAAACGUACAUAAAUGUCCCUUGGCAGCUGAGCAAUGUCU” was tested. Which “apparent Kd” value [2, 7] did it give?
Its value is 524 nM.

And the “apparent Kd” value [2, 8]?
Its value is 713 nM.

How did the “apparent Kd” value [2, 5] turn out when “AUCGUACCUGAUGAUACCAGCAAUUGCUCGUAACAUGAGGAUCACCCAUGUGAUCAGUGAUGCCCUUGGCAGCAUGAUCGGUGCA” was run?
The value was 262 nM.

What about the “apparent Kd” value [2, 6] of the same sequence?
Its value is 35.4 nM.
